# Rpn11 inh: blocks the human proteasome subunit Rpn11; O00487; human 26S proteasome, Ub4-pepOG fluorescence polarization; 20S core pre-blocked with epoxomicin; inhibition, % at 20 µM; hit rate 0.59% among 360,000; AID 588493;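 active = inhibition at 20 µM, scaled to each plate's controls, above about 33%, limit read from the data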
# PP1 inh: PP1-alpha (human) inhibition in PP5 counter-screen. purified PP1alpha, OMFP fluorescence. hit rate 0.9% among 320,000. AID 2235. P62136. inhibition, % at 6.7 µM;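 active = inhibition above the mean inhibition of all tested compounds plus 3 SD, computed separately for each screening campaign, cut at about 15% in these data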
# NadD inh: blocks S. aureus nicotinate mononucleotide adenylyltransferase. purified NadD enzyme, colorimetric absorbance read-out. inhibition, % at 20 µM. hit rate 0.78% among 360,000; in the data active = inhibition above about 26%
# HNF4A DNA FP: change in binding of human HNF4 alpha to DNA; activity change, % at 10 µM; HNF4a-FITC DNA binding, fluorescence polarization, 1 h; hit rate 0.3% among 360,000; P41235; AID 1224865; in the data active = activity change above about 30%, passing the limit was not always enough
# Target sequence (P41235 whole entry, looked up): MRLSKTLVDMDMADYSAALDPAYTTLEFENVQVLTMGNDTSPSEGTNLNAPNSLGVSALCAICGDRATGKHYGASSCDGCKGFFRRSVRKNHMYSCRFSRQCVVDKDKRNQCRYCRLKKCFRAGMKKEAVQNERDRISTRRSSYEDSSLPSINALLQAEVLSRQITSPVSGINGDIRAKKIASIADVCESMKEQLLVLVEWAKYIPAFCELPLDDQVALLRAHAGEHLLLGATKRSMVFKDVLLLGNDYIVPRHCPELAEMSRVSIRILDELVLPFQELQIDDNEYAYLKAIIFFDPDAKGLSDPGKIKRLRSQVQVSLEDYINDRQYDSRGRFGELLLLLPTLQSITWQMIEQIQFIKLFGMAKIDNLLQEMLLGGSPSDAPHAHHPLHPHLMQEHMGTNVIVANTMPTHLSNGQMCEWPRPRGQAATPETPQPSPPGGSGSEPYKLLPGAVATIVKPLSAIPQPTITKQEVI
# TPT1 inhibitor: C. albicans TPT1 enzyme inhibition; inhibition, % at 5 µM; hit rate 0.81% among 300,000; recombinant caTPT1, FP RNA substrate dephosphorylation;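 active = inhibition above the mean of all tested compounds plus 3 SD, set per screening campaign, cut at about 24% in these data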;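 note: plate controls were DMSO alone for no effect and ferristatin control at 100 nM for full effect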
# CSN inh: inhibitors of human CSN-mediated cullin deneddylation; Q92905; Purified CSN, SCF-Nedd8-OG deneddylation, fluorescence polarization; inhibition, % at 12.5 µM; hit rate 0.38% among 360,000; AID 651999;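 active = pattern-corrected inhibition above about 35%, with an unprinted fluorescence ratio check between 0.5 and 1.5, limit read from the data, passing the limit was not always enough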;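 note: 0% = enzyme with substrate and 100% = substrate without enzyme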
#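 Assay system: HEK293T-derived human Csn5 enzyme; quantity: 0.24 nM enzyme; medium: Tris/NaCl/DTT buffer, pH 7.5; also added: substrate SCFSkp2-Nedd8OG, 10 nM; doses: 12.5 µM compound; schedule: 90 min reaction at room temperature; signal: FP; read-out: % inhibition of substrate cleavage by Csn5; benchmarks: substrate-only high control, full reaction low control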
# PP1 inh confirm: confirmation of human PP1 phosphatase inhibitors | shares compounds with PP1 inh | purified PP1alpha, OMFP substrate fluorescence | inhibition, % at 6.7 µM | hit rate 52% among 1,900 | AID 2358;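 active = mean PP1 inhibition above a set limit taken from the earlier primary screen, cut at about 15% in these data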
# PP5 counter: PP5 phosphatase inhibition, counter-screen for PP1 inhibitors; shares compounds with PP1 inh; hit rate 4% among 1,900; AID 2360; purified PP5c, OMFP fluorescence; inhibition, % at 6.7 µM;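 active = mean PP5 inhibition over triplicate wells above about 9.5% taken from the earlier PP1 screen, limit read from the data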
# Active calls of the source: *; x = no result shown. Sampled rows, rich in hits. Any-hit rate of the full collection: about 2.7%.
SMILES,Rpn11 inh,PP1 inh,NadD inh,HNF4A DNA FP,TPT1 inhibitor,CSN inh,PP1 inh confirm,PP5 counter
O=C(CCS(=O)(=O)c1ccccc1)Nc1nc(-c2ccccn2)cs1,5.1,26.9*,-3.9,0.9,3.3,-0.1,36.7*,1.1
CCOC(=O)C1(C(=O)OCC)C(C(=O)c2ccccc2)C1c1ccccc1 (centres undefined),1.9,x,-6.2,-4.8,x,6.4,x,x
O=C(CSc1ccc(-c2ccncc2)nn1)c1ccccc1,-0.1,21.0*,-2.9,-0.4,0.2,3.4,-4.1,-6.7
NS(=O)(=O)c1ccc(N/N=C/c2ccccc2C(=O)O)c([N+](=O)[O-])c1,3.9,2.9,-9.5,-0.8,-6.7,2.0,x,x
Cc1c(Cl)cccc1NS(=O)(=O)c1ccc2c(c1)C1C=CCC1C(c1ccc(C(=O)O)cc1)N2 (centres undefined),22.3,24.6*,33.6*,-41.2,16.6,27.5,18.4*,1.0
CCCCN1C(=O)Cc2c1nc(N)c1c(N)nc(N(CCC)CCC)c(C#N)c21,8.3,16.2*,14.2,5.1,-8.2,21.7,8.1,-0.2
O=C1C(Cc2ccccc2)Nc2ncnc(N3CCc4ccccc4C3)c2N1Cc1ccc(Br)cc1 (centres undefined),x,19.9*,x,x,-0.7,x,14.7,-0.7
CCOC(=O)c1cc(-c2ccccc2)sc1NC(=O)CN1C(=O)NC(CC)(c2ccccc2)C1=O (centres undefined),4.0,17.8*,22.5,-1.6,-2.4,-4.2,9.9,-4.7
CCN(CCO)c1nc(SC)nc2c1sc1nc(-c3ccco3)c3c(c12)CCC3,-2.4,18.5*,-5.0,0.7,9.9,1.4,27.7*,-0.5
COc1ccc(N(Cc2ccccc2)C(=O)OC(C)(C)C)c(C(=O)N(C)OC)c1,1.8,x,0.6,-2.5,x,-1.8,x,x
CN(C)C(=C(C#N)C#N)N1CCN(c2ccc(Cl)cc2)CC1,3.1,0.9,-1.0,-0.2,-3.3,-3.5,x,x
Fc1ccc(C2=NN(c3ccccc3)C(c3ccco3)C2)cc1 (centres undefined),3.6,-4.0,-6.7,3.5,-1.5,10.9,x,x
COC(=O)CCC(=O)OC1(C)C(=O)C2=CN(Cc3ccc(OC)cc3)C(c3ccc(OC)cc3)=CC2=C(Br)C1=O (centres undefined),10.9,9.2,19.9,6.8,13.8,4.1,x,x
CCCCCCCCCCOC(=O)Cn1c(COc2ccc(OC)cc2)[n+](C)c2ccccc21,13.7,34.7*,11.3,6.3,2.6,2.9,1.9,-1.0
O=C(N/N=C/c1ccc2c(c1)OCO2)c1ccc(NC(=O)c2ccc(F)cc2)cc1,-4.1,18.9*,28.0,1.9,3.5,4.2,30.1*,-2.5
CCCOc1ccc(C(=O)NC(=S)NNC(=O)c2c(-c3ccccc3)noc2C)cc1,27.9,18.4*,0.8,0.4,-6.3,-0.7,1.3,-1.2
CCC1=NNc2cccc3c(OC)ccc1c23,x,32.8*,x,x,-10.8,x,9.1,4.6
O=C(CC1CC2CCC1C2)Nc1nc(-c2ccccn2)cs1 (centres undefined),18.0,39.7*,6.6,6.3,1.6,-6.4,40.8*,-2.8
CCOC(=O)C1=C(COC(=O)COc2cc(C)ccc2C)NC(=O)NC1C (centres undefined),-7.5,-4.2,-5.0,-2.6,-1.4,2.9,x,x
O=C(NNC(=O)c1cccnc1SCc1cccc([N+](=O)[O-])c1)c1ccccn1,15.2,20.0*,4.4,-2.8,6.0,-1.6,18.5*,-5.4
Nc1nc(=O)n(C2CCCO2)cc1Br (centres undefined),-3.1,x,-1.9,-2.2,x,2.4,x,x
Fc1ccc(SCCc2ccncc2)cc1,-2.8,-0.4,6.8,-2.2,-2.4,3.0,x,x
COc1ccc(NC(=O)c2cc(S(=O)(=O)N3CCCCC3)c[nH]2)c(OC)c1,0.4,-1.6,-2.9,0.1,2.3,-4.1,x,x
COc1ccc2c3c(cccc13)C(=O)N(O)C2=O,-45.3,25.7*,2.9,-8.9,-26.9,-13.8,41.9*,-3.5
CCN(c1ccccc1)S(=O)(=O)c1ccc(C(=O)Nc2nnc(C3CC3)o2)cc1,-1.8,30.7*,12.4,-1.7,-3.3,2.8,29.4*,-2.0
SMILES,Rpn11 inh,PP1 inh,NadD inh,HNF4A DNA FP,TPT1 inhibitor,CSN inh,PP1 inh confirm,PP5 counter
N#Cc1c(F)cccc1N1CCN(Cc2ccc3c(c2)OCO3)CC1,3.3,-2.9,-0.2,-2.1,-0.3,3.0,x,x
OC(c1ccc(Cl)c(Cl)c1)c1ncc(-c2ccccc2C(F)(F)F)[nH]1 (centres undefined),3.3,x,0.7,1.7,x,1.4,x,x
Fc1cccc(Cc2c(C3CCCCC3)nc3ccc(Br)cn23)c1,31.2,x,6.6,12.7,x,1.8,x,x
CN(c1ccccc1)S(=O)(=O)c1ccc(C(=O)Nc2nnc(C3CC3)o2)cc1,3.6,21.9*,3.3,3.1,-1.4,3.0,18.7*,0.0
CCOc1ccc(N2C(=O)S/C(=C\c3cc(OC)c(OC)c(OC)c3)C2=O)cc1,-5.8,-1.8,-7.4,-2.1,0.7,-4.4,x,x
C[C@@H]1CN(S(=O)C(C)(C)C)[C@@H](CCO)/C1=C\c1ccccc1 (some centres undefined),-2.9,x,-2.5,0.8,x,-1.8,x,x
CN([C@@H](Cc1ccc(OS(=O)(=O)c2cccc3cnccc23)cc1)C(=O)N1CCN(c2ccccc2)CC1)S(=O)(=O)c1cccc2cnccc12,18.1,28.8*,31.7*,4.6,-5.7,-1.2,19.9*,2.0
Cc1ccccc1NP1(=O)OCCCN1Cc1ccccc1Cl (centres undefined),3.3,x,-3.7,1.0,x,-1.4,x,x
Cc1ccc(C=NNc2ccc([N+](=O)[O-])cn2)cc1,3.6,x,-6.0,-2.6,x,-2.0,x,x
Cc1nn(Cc2ccc(Cl)cc2Cl)c(C)c1NC(=O)C1C2CCC(O2)C1C(=O)O (centres undefined),1.9,31.8*,-6.2,-0.4,2.5,0.1,12.3,22.5*
Cc1ccc(NC(=O)CN2C(=O)N/C(=C/c3cc(C)n(-c4cccc(C(=O)O)c4)c3C)C2=O)cc1,-4.8,x,7.1,-11.6,x,33.3,x,x
O=C(CCS(=O)(=O)c1ccc(F)cc1)Nc1nc(-c2ccccn2)cs1,2.3,21.3*,-3.3,-1.2,-2.6,3.3,44.0*,-1.5
O=C(C[n+]1cc(-c2ccc(Cl)cc2)n2c1CCC2)Nc1nc(-c2ccc(F)cc2)cs1,2.3,21.2*,-2.3,0.9,-1.0,4.1,-8.1,1.4
CCOc1cc(C(=O)N[C@@H](C)C(=O)N2CCC3(CC2)NCCc2[nH]cnc23)cc(OCC)c1OCC,-7.9,-2.0,-0.7,-2.5,-1.4,-1.1,x,x
Cc1nc2nc(NC(=O)c3ccco3)nn2c(C)c1Cl,4.2,-3.7,-5.4,3.1,0.9,-2.0,x,x
CC1=NNC(=O)/C1=C\c1cn(-c2ccccc2)nc1-c1ccc(F)cc1,-2.0,x,-5.4,1.4,x,5.4,x,x
O=C(NCc1cccc(C(F)(F)F)c1)C1CCCN(c2cnccn2)C1 (centres undefined),-2.4,-1.2,-4.3,-2.4,2.3,2.4,x,x
